Test results: ChEMBL document CHEMBL1141879, “Alkylamino derivatives of 4-aminomethylpyridine as inhibitors of copper-containing amine oxidases” (J Med Chem, 2005)

Columns and labels:
[1] = target: T1, Peroxisomal primary amine oxidase (Pichia angusta, UniProt P12807); experiment: (§1) Inhibition of beta-phenylethylamine binding to Hansenula polymorpha amine oxidase; parameters: species or system Ogataea angusta
T1 sequence (P12807 whole entry): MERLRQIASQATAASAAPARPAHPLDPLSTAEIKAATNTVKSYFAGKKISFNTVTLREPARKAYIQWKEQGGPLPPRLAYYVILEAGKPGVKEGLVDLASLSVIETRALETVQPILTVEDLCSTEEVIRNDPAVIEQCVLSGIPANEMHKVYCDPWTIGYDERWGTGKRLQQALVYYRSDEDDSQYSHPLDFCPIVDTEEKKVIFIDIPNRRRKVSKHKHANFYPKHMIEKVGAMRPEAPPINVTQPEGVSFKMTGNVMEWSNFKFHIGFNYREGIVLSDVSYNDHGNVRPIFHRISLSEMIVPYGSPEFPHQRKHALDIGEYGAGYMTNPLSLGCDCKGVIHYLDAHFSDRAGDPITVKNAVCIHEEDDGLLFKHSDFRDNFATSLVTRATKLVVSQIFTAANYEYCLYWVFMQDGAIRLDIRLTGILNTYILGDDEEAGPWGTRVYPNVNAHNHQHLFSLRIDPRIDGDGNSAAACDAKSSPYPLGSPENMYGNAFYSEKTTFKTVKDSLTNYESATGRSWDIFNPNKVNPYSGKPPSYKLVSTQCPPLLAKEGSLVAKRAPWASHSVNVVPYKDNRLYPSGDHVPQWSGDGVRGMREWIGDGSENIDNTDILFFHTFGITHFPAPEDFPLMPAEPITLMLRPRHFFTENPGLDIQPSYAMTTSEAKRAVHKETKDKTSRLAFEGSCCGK

[2] = target: T2, Primary amine oxidase (Pisum sativum, UniProt Q43077); experiment: Inhibition of putrescine binding to Pea seedling amine oxidase; parameters: species or system Lathyrus oleraceus
T2 sequence (Q43077 whole entry): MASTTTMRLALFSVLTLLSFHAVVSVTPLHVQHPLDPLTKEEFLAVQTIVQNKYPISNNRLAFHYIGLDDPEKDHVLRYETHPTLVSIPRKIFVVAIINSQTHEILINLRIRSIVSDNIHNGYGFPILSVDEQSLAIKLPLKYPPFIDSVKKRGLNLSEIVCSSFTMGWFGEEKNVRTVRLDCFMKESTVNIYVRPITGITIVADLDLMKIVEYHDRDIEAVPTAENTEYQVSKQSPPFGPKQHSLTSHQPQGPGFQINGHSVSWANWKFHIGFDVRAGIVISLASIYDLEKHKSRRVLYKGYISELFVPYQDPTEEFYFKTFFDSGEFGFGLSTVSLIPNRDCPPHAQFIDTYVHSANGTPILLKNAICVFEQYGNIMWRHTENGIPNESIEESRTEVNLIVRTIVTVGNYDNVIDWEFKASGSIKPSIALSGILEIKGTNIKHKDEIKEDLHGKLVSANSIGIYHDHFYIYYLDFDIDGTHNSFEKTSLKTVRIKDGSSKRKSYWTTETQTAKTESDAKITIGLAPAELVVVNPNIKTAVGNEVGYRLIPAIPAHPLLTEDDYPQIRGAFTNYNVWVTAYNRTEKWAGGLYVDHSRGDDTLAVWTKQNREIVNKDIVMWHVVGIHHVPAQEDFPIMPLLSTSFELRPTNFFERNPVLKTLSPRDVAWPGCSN
Procedure, shortened: (§2)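 Enzyme sources: BAO from commercial porcine serum; DAO porcine kidney enzyme; PSAO from homogenate of 8-day-old pea seedlings in 0.1 M phosphate pH 7.4, cleared by two centrifugations. Substrate at saturating 1 mM (benzylamine for BAO, putrescine for DAO/PSAO). Activity read as H2O2 production by 4-aminoantipyrine method. IC50 from five inhibitor concentrations, each in duplicate, averaged.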

[3] = target: T3, Amine oxidase [flavin-containing] A (Rattus norvegicus, UniProt P21396); experiment: Inhibitory concentration for rat liver Monoamine oxidase A using 5-hydroxytryptamine
T3 sequence (P21396 whole entry): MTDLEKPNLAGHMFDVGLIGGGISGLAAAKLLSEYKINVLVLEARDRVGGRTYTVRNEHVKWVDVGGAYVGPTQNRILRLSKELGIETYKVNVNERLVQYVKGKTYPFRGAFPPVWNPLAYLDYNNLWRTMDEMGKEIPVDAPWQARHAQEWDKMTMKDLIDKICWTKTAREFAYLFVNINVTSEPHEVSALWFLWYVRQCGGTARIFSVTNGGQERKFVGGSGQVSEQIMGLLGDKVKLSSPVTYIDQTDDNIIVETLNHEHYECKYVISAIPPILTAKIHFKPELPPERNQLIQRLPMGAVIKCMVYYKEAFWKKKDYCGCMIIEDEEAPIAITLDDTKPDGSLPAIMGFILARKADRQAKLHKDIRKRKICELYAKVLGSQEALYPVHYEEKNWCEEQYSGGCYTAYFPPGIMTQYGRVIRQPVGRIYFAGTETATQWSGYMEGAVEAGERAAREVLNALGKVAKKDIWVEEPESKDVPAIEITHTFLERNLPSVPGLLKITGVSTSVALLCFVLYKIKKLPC

[4] = target: T4, Amine oxidase [flavin-containing] B (Rattus norvegicus, UniProt P19643); experiment: Inhibitory concentration for rat liver Monoamine oxidase B using beta-phenylethylamine
T4 sequence (P19643 whole entry): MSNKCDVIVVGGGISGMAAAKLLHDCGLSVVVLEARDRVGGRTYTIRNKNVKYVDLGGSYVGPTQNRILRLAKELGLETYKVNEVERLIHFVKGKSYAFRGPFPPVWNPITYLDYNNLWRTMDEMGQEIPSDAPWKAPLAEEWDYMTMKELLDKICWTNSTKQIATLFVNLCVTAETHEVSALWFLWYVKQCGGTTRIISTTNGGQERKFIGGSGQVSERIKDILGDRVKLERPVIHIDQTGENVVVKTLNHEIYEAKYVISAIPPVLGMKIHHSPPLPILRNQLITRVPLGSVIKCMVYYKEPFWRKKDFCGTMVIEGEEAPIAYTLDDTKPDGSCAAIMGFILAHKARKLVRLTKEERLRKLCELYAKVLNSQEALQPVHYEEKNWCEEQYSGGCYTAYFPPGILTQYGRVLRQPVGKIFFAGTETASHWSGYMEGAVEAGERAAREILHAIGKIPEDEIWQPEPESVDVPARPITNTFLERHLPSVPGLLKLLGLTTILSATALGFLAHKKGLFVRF

[5] = target: T1, Peroxisomal primary amine oxidase; experiment: Inhibition of phenylethylamine binding to Hansenula polymorpha amine oxidase
Procedure, shortened: (§3)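 Enzyme: HPAO from Hansenula polymorpha NCYC-495 grown 24 h with glucose, 1 µM CuSO4 and methylamine, then homogenized in 0.1 M phosphate pH 7.4 and centrifuged. Substrate beta-phenylethylamine at saturating 1 mM. IC50 means from five inhibitor concentrations tested in duplicate.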

[6] = target: T2, Primary amine oxidase; experiment: Inhibition of putrescine binding to pea seedling amine oxidase; parameters: species or system Lathyrus oleraceus; procedure, shortened: as §2
[7] = Intraperitoneal lethal dose was measured in Mus musculus; type: ADME; conditions: ip
Procedure, shortened: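 Acute toxicity was tested in Swiss white Mus musculus. Five scaled doses were given intraperitoneally, 10 animals per dose.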

[8] = target: T1, Peroxisomal primary amine oxidase; experiment: as §1; procedure, shortened: as §3

Compound	IC50 [1] [µM]	IC50 [2] [µM]	IC50 [3] [µM]	IC50 [4] [µM]	also measured
CNc1cncc(N(C)C)c1CN	100	17	44	250	
CNc1cnccc1CN			420	> 170	IC50 [5]: 53 µM; IC50 [6]: 0.71 µM
Cl.Cl.NCc1c(OCCCCO)cncc1OCCCCO					LD50 [7]: > 500 mg/kg
Cl.Cl.NCc1c(OCCO)cncc1OCCO.O.O.O			> 1600	> 1000	LD [7]: > 600 mg/kg
CNc1ccccc1CN	750	> 100		> 100	
CCOc1cncc(OCc2ccccc2)c1CN			630	1000	
NCc1ccncc1N			> 2000	> 2000	
NCc1ccncc1NC1CC1	> 1000		> 100	90	
CC(C)Nc1cnccc1CN	> 1000		2200	2000	
CCOc1cncc(OCC)c1CN.Cl.Cl	> 1000	330	> 1600	> 1000	LD50 [7]: 342 mg/kg
NCc1ccncc1NC1CCCC1	700		> 100	> 100	
CCCNc1cncc(N(C)CCC)c1CN			10	20	
CCNc1cncc(N(C)CC)c1CN	350	55	63	300	
CCNc1cnccc1CN	87	9.3	300	> 170	
NCc1ccncc1NC1CCCCCC1	> 300	1000	150	> 100	
CNc1cncc(NC)c1CN			170	> 170	
CCSc1cncc(SCC)c1CN				> 1000	
CC(C)(C)Sc1cncc(SC(C)(C)C)c1CN				> 1000	
NCc1ccncc1NCC1CCCCC1	540		95	70	
NCc1ccncc1NC1CCCCC1	> 1000		> 100	> 100	
CCNc1ccccc1CN		> 100		> 100	IC50 [8]: 1500 µM
NCc1ccncc1N(C1CCCC1)C1CCCC1	> 1000		> 100	> 100	
